Legend:
[1] = melting temperature; fluorescence melt of hairpins on a sequencing array, two-state fit, raised by 9.35 °C to match UV melts; settings: sodium 0.088 M
Method in brief: (§1)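 Melting temperature and folding enthalpy were obtained by bootstrapped two-state fitting. Fits used Cy3 fluorescence of library hairpins with annealed Cy3 and quencher oligos on a sequenced MiSeq flow cell, imaged in 50 mM Na-HEPES pH 8.0, 25 mM NaCl in 2.5 °C steps up to 60 °C and normalised to pre-quench Cy3 and control constructs. Four replicates were combined by inverse-variance weighting, and fitted temperatures were raised by 9.35 °C to match UV melts.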

[2] = folding enthalpy; higher = less favourable; fluorescence melt of hairpins on a sequencing array, two-state fit; settings: sodium 0.088 M
Method in brief: as §1

| Sequence | Tm [1] | folding enthalpy [2] |
| --- | --- | --- |
| GATCATGTAATGATC ((((((...)))))) | 57.4 °C | -39.8 kcal/mol |
| GATCATTCGTATGATC ((((((....)))))) | 48.1 °C | -33.3 kcal/mol |
| GCCTCCGGAAACGGGGGC (((.(((....))).))) | 67.1 °C | -31 kcal/mol |
| GTTCCCGAAAGGGGAAAC ((((((....)))..))) | 37.2 °C | -11.8 kcal/mol |
| GGCTGCGGAAACACAGCC (((((.(....).))))) | 56 °C | -42 kcal/mol |
| GCAACCGGAAACAGTTGC (((((.(....).))))) | 45.7 °C | -31.7 kcal/mol |
| GACGGGCGAAAGCCAGTC (((.(((....))).))) | 67.9 °C | -21.7 kcal/mol |
| GCTCAAGCGAAAGCTAGC (((..(((....)))))) | 40.6 °C | -14.1 kcal/mol |
| GAAGTAGGAAACTACTTC (((((((....))))))) | 52.5 °C | -42.6 kcal/mol |
| GATCCATAGTTGGATC ((((((....)))))) | 50.6 °C | -33.2 kcal/mol |
| GATCCGGGACCGGATC ((((((....)))))) | 65.4 °C | -44.4 kcal/mol |
| GACAGAGGAAACTCTGCC (.(((((....))))).) | 41.9 °C | -15.5 kcal/mol |
| GTTGCAGGAAACTGCAGC (.(((((....))))).) | 51.5 °C | -17.4 kcal/mol |
| GCTCCCGAAAGGGTAAGC ((((((....)))..))) | 46.2 °C | -20.7 kcal/mol |
| GCTGAGGGAAACCTCAAC (.(((((....))))).) | 36.6 °C | -18.9 kcal/mol |
| GGTATGGGAAACTATACC (((((.(....).))))) | 41.4 °C | -26.6 kcal/mol |
| GCCGGGCGAAAGCTTGGC (((..((....))..))) | 65.3 °C | -24.4 kcal/mol |
| GATCGGAGGACCGATC ((((((....)))))) | 53.3 °C | -31.2 kcal/mol |
| AAAGGGAAACCTTT (((((....))))) | 32.2 °C | -10 kcal/mol |
| GGTAAGGGAAACCTCACC (((.(((....))).))) | 34.7 °C | -21.9 kcal/mol |
| GCCGAACGAAAGTTGGGC (((.(((....))).))) | 58.5 °C | -38.8 kcal/mol |
| GTATAAGGAAACTTATGC (.(((((....))))).) | 31.6 °C | -18.5 kcal/mol |
| CGTTCGGAAACGAGGACG ((((((....)))..))) | 34.7 °C | -14.1 kcal/mol |

| Sequence | Tm [1] | folding enthalpy [2] |
| --- | --- | --- |
| GAGGACGAAAGTCGCTC ((((((....))).))) | 46 °C | -17.8 kcal/mol |
| GCCGTTCCGAAAGGAGGC (((..(((....)))))) | 50.7 °C | -24.4 kcal/mol |
| GTCAGAGGAAACTCCGAC (((.(((....))).))) | 34.7 °C | -25.3 kcal/mol |
| GCGGAAGGAAACTTCCAC (.(((((....))))).) | 37.4 °C | -15.9 kcal/mol |
| GTAACCGAAAGGTGATAC ((((((....)))..))) | 30.7 °C | -12.9 kcal/mol |
| GCAGAGCGAAAGCTCAGC ((.((((....)))).)) | 64.8 °C | -20.4 kcal/mol |
| GGTTAGCGAAAGCTCACC (((.(((....))).))) | 49.1 °C | -26.6 kcal/mol |
| GTCAAGTCGAAAGACGAC (((..(((....)))))) | 41.9 °C | -15.4 kcal/mol |
| GACCTGCGAAAGCAGTC (((.(((....)))))) | 48.5 °C | -12.2 kcal/mol |
| GCGTTTGGAAACAAGTGC ((..(((....)))..)) | 31.4 °C | -15.8 kcal/mol |
| CGGTTGCGGAAACGCCCG (((..(((....)))))) | 46.5 °C | -22.3 kcal/mol |
| GCAGACCGAAAGGTATGC (((.(((....))).))) | 64.1 °C | -39.5 kcal/mol |
| GCAATCGAAAGATTATGC ((((((....)))..))) | 32.8 °C | -17.5 kcal/mol |
| GCGTAGTTACGC ((((....)))) | 54.4 °C | -22.4 kcal/mol |
| GAGTGAGGAAACTCGCTC (((.(((....))).))) | 50.6 °C | -49.6 kcal/mol |
| GTATGAGAAATCATAC ((((((....)))))) | 44.4 °C | -31.4 kcal/mol |
| GTGTGCGGAAACGCACGC (.(((((....))))).) | 66 °C | -16.4 kcal/mol |
| GACCGACGAAAGTCGTC (((.(((....)))))) | 45 °C | -10.6 kcal/mol |
| GCGAAGCGAAAGCTCCGC (((.(((....))).))) | 50.9 °C | -36.7 kcal/mol |
| GTTGGTGGAAACACTAAC (((.(((....))).))) | 45 °C | -29.6 kcal/mol |
| GACCGGCGAAAGCCAGTC (((.(((....))).))) | 50.7 °C | -20.2 kcal/mol |
| GATCTCGGGGAGATC ((((((...)))))) | 54.3 °C | -30.2 kcal/mol |
| GATCCCTGCGGGGATC ((((((....)))))) | 62 °C | -45.6 kcal/mol |

| Sequence | Tm [1] | folding enthalpy [2] |
| --- | --- | --- |
| GATCGCTGGGGCGATC ((((((....)))))) | 69.1 °C | -32.2 kcal/mol |
| GATCCCATGTGGGATC ((((((....)))))) | 61.2 °C | -38.2 kcal/mol |
| GACCTGAAAAGGTC (((((....))))) | 59 °C | -27.9 kcal/mol |
| GCTAACGAAAGTTGCAGC ((((((....)))..))) | 39 °C | -15.5 kcal/mol |
| GATCGTCACCACGATC ((((((....)))))) | 54 °C | -40.9 kcal/mol |
| GCAGTAACGAAAGTTTGC (((..(((....)))))) | 37.6 °C | -21.9 kcal/mol |
| GGGCAGCGAAAGCTTCCC (((.(((....))).))) | 55.8 °C | -38.7 kcal/mol |
| GAGTACCGAAAGGTTCTC (((.(((....))).))) | 47.9 °C | -30.7 kcal/mol |
| GGTCGCGAAAGCGCTACC ((((((....)))..))) | 36.7 °C | -13 kcal/mol |
| GGTAAGCGAAAGCTACC (((.(((....)))))) | 55 °C | -26.7 kcal/mol |
| GCTAAGCGAAAGCTTGGC ((.((((....)))).)) | 62.9 °C | -34.3 kcal/mol |
| GCTACTCGAAAGAGGAGC (((.(((....))).))) | 61.6 °C | -37.4 kcal/mol |
| GTGTACGAAAGTATACAC ((((((....)))..))) | 44.9 °C | -22 kcal/mol |
| GGTCGCGAAAGCGAGACC ((((((....)))..))) | 51.6 °C | -13.5 kcal/mol |
| GATCATTATATGATC ((((((...)))))) | 48.8 °C | -40.2 kcal/mol |
| GCTATCGGAAACAATAGC (((((.(....).))))) | 35.1 °C | -18.3 kcal/mol |
| GCGGAGTCCGC ((((...)))) | 52.4 °C | -25.6 kcal/mol |
| GCCTAGCGAAAGCTGGC (((.(((....)))))) | 64.8 °C | -29.2 kcal/mol |
| GATCCTTAACAGGATC ((((((....)))))) | 49 °C | -36.3 kcal/mol |
| GTTTTGGGAAACCAAGAC ((.((((....)))).)) | 39 °C | -24.6 kcal/mol |
| GACGAAGGAAACCTCGTC (((((.(....).))))) | 46 °C | -33 kcal/mol |
| GTTAGTGCGAAAGCAAAC (((..(((....)))))) | 28.3 °C | -10.6 kcal/mol |
| CGGTCGGAAACGACGCCG ((((((....)))..))) | 36.7 °C | -11.7 kcal/mol |

| Sequence | Tm [1] | folding enthalpy [2] |
| --- | --- | --- |
| GATCCAGCTTGGATC ((((((...)))))) | 52 °C | -32.9 kcal/mol |
| GGTGACGCGAAAGCGACC (((..(((....)))))) | 40.4 °C | -12.1 kcal/mol |
| GTCAGGCGAAAGCCGGAC (((.(((....))).))) | 69.1 °C | -24.7 kcal/mol |
| GCGAGTGGAAACGCTTGC ((.((.(....).)).)) | 48.6 °C | -22.3 kcal/mol |
| GACACTGCGAAAGCAGTC (((..(((....)))))) | 31.4 °C | -8.12 kcal/mol |
| CGCCCGGAAACGGCGGCG ((((((....)))..))) | 55.7 °C | -24.4 kcal/mol |
| GCTCACGAAAGTGCTAGC ((((((....)))..))) | 35.8 °C | -15.6 kcal/mol |
| GTACGTCGAAAGACTTAC (((.(((....))).))) | 39.3 °C | -25.7 kcal/mol |
| GTCGTGGGAAACCATGGC (.(.(((....))).).) | 40.6 °C | -25.6 kcal/mol |
| GGACGCCGAAAGGCTTCC (((.(((....))).))) | 53.8 °C | -23.4 kcal/mol |
| GATCCTATACAGGATC ((((((....)))))) | 52.4 °C | -38.1 kcal/mol |
| GATCTCCAGGAGATC ((((((...)))))) | 52.3 °C | -37.3 kcal/mol |
| GCGGTACGAAAGTATCGC (((.(((....))).))) | 64.7 °C | -56.1 kcal/mol |
| GACTCTGAAAAGAGTC ((((((....)))))) | 58 °C | -32 kcal/mol |
| GACAACGAAAGTTTGGTC ((((((....)))..))) | 32.9 °C | -16.4 kcal/mol |
| GTTATCGAAAGATTAAC ((((((....))).))) | 29.5 °C | -15.1 kcal/mol |
| GAACGAGGAAACTCGTCC (.(((((....))))).) | 37.8 °C | -13.7 kcal/mol |
| GATCGCTGGGCGATC ((((((...)))))) | 68.8 °C | -35.6 kcal/mol |
| GTCTCATCGAAAGATGAC (((..(((....)))))) | 35.4 °C | -10.9 kcal/mol |
| GCTTAAGAAATTAAGC ((((((....)))))) | 43.5 °C | -26.4 kcal/mol |
| GGGTTTGGAAACAAGTCC ((..(((....)))..)) | 30.4 °C | -22.3 kcal/mol |
| GTCTGTCGAAAGACGGAC (((.(((....))).))) | 63.2 °C | -36.6 kcal/mol |
| GGGGACCGAAAGGTTCCC (((.(((....))).))) | 66.3 °C | -43.5 kcal/mol |
